Format in all cases: functional, cell-based
Assay [1] relates to SW480. The assay is described as follows: Cytotoxicity against human SW480 cells after 48 hrs by MTS assay. Conditions: SW480, 48 h. In outline:
(§1)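 Cells grown in RPMI 1640 with 10% FBS and penicillin/streptomycin at 37 °C under 5% CO2. Adherent lines were seeded at 1 × 10^4 cells/well and left to attach for 12 h. Compounds in DMSO were tested at 0.064, 0.32, 1.6, 8 and 40 μM, in triplicate, for 48 h, with cisplatin as positive control. MTS was then added and formazan dissolved in 20% SDS (12 h, room temperature). OD read at 490 nm; IC50 by Reed and Muench method.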
Background: Formazan colour is commonly taken as a measure of viable cells.

A short description of assay [2]: Cytotoxicity against human BEAS2B cells after 48 hrs by MTS assay. To be noted: BEAS-2B.
Assay [3] has as its system MCF7. The assay can be described thus: Cytotoxicity against human MCF7 cells after 48 hrs by MTS assay. To be noted: MCF7, 48 h. The gist of the method: as §1
In assay [4] the test system is SMMC-7721. The assay is described as follows: Cytotoxicity against human SMMC7721 cells after 48 hrs by MTS assay. To be noted: SMMC-7721, 48 h. The gist of the method:
as §1

A short description of assay [5]: Cytotoxicity against human HL60 cells after 48 hrs by MTS assay. Conditions: HL-60, 48 h. The gist of the method:
as §1

Assay [6] deals with A549. The assay is described as follows: Cytotoxicity against human A549 cells after 48 hrs by MTS assay. Conditions: A549, 48 h. In outline: as §1

Molecules are shown by their SMILES.

By IC50 is commonly meant the concentration at which inhibition is half-maximal. A low value points to inhibition by little substance.

In the case of `CO[C@@H]1C=C([C@@H]2C[C@H]3O[C@@]34[C@@]2(C)C[C@H](O)[C@@H]2[C@@]3(C)C=CC(=O)C(C)(C)C3=C(O)C(=O)[C@]24C)[C@@H](OC)O1`, the half-inhibitory concentration (IC50) in assay [1] is 3.5 µM; in assay [2] it was 5 µM; in assay [3], 4.2 µM; in assay [4], 2.4 µM; in assay [5] it was 3.6 µM; in assay [6], 3.7 µM.

`CC1(C)C(=O)C=C[C@@]2(C)C1=C(O)C(=O)[C@]1(C)[C@@H]2[C@@H](O)C[C@@]2(C)[C@H](C3=CC(=O)O[C@@H]3O)C[C@H]3O[C@]321`: the 50% inhibitory concentration (IC50) came to 2.4 µM in assay [1]; 9.4 µM in assay [2]; 3.9 µM in assay [3]; 2.2 µM in assay [4]; 3.1 µM in assay [5]; 2.6 µM in assay [6].

The values above are taken from ChEMBL document CHEMBL3351792, “Limonoids from the Leaves and Twigs of Walsura yunnanensis” (J Nat Prod, 2014).
